Reference: ChEMBL document CHEMBL2086386, “Potent and orally efficacious benzothiazole amides as TRPV1 antagonists” (Bioorg Med Chem Lett, 2012)
Values after ≈ are worked out from the molar mass of the structure shown. Active and inactive are the calls of the source.

Assays:
[1] = Aqueous solubility of the compound in sodium phosphate buffer at pH 7.4; format: physicochemical
Summary of the method: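 Solubility measured in 0.1 M sodium phosphate buffer.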

[2] = Intrinsic clearance in human liver microsomes assessed per mg of protein; format: ADME, Microsome; conditions: read-out: CLH
[3] = target: Transient receptor potential cation channel subfamily V member 1 (Homo sapiens, UniProt Q8NER1); assay: Antagonist activity at human recombinant TRPV1 receptor assessed as inhibition of capsaicin-induced calcium uptake by FLIPR assay; format: functional
Summary of the method: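 Whole-cell fluorescence imaging assay (FLIPR II) of the rise in intracellular Ca2+ on capsaicin addition. Inhibition by the test compound is quantified.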

[4] = Clearance in rat hepatocytes assessed as per 10^6 cells; format: ADME, cell-based, Hepatocyte; conditions: read-out: CLH
[5] = Half life in iv dosed Sprague-Dawley rat; format: ADME, organism-based; conditions: in vivo
[6] = target: Transient receptor potential cation channel subfamily V member 1 (Rattus norvegicus) (UniProt O35433); assay: Binding affinity to rat TRPV1 at 1 uM
[7] = Oral bioavailability in Sprague-Dawley rat; format: ADME, organism-based; conditions: in vivo
Rattus norvegicus [8] = assay: Analgesic activity against capsaicin-induced thermal hyperalgesia in Sprague-Dawley rat assessed as paw withdrawal latency at 90 umol/kg, po after 30 mins; format: functional
Summary of the method: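 Male Sprague-Dawley rats (125-200 g), groups of 7, acclimatized at least 3 days and tested in the light phase. Capsaicin 10 μg/5 μL is injected intradermally into the plantar left hind paw of restrained rats. Heat hyperalgesia is read 30 min later as radiant-heat paw withdrawal latency on a 30 °C glass surface: two trials about 5 min apart, averaged, 20 s cut-off. Naïve rats serve as controls. Single oral dose.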

Rattus norvegicus [9] = assay: Analgesic activity against carrageenan-induced thermal hyperalgesia in Sprague-Dawley rat assessed as paw withdrawal latency at 100 umol/kg, po after 30 mins after 3 hrs; format: functional
Summary of the method: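 Male Sprague-Dawley rats (125-200 g), groups of 7. Under isoflurane, 100 µl of 1% carrageenan is injected subcutaneously into the plantar left hind paw, and testing is done 3 h later. After 30 min acclimation on a 30 °C glass surface, radiant heat is focused on the affected paw. Withdrawal latency is the mean of two trials about 5 min apart, with a 20 s cut-off. Naïve rats serve as controls. Single oral dose.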

Rattus norvegicus [10] = assay: Toxicity in Sprague-Dawley rat assessed as effect on body temperature at 100 umol/kg, po; format: organism-based; conditions: in vivo

Sequence of Transient receptor potential cation channel subfamily V member 1 (Q8NER1 whole entry): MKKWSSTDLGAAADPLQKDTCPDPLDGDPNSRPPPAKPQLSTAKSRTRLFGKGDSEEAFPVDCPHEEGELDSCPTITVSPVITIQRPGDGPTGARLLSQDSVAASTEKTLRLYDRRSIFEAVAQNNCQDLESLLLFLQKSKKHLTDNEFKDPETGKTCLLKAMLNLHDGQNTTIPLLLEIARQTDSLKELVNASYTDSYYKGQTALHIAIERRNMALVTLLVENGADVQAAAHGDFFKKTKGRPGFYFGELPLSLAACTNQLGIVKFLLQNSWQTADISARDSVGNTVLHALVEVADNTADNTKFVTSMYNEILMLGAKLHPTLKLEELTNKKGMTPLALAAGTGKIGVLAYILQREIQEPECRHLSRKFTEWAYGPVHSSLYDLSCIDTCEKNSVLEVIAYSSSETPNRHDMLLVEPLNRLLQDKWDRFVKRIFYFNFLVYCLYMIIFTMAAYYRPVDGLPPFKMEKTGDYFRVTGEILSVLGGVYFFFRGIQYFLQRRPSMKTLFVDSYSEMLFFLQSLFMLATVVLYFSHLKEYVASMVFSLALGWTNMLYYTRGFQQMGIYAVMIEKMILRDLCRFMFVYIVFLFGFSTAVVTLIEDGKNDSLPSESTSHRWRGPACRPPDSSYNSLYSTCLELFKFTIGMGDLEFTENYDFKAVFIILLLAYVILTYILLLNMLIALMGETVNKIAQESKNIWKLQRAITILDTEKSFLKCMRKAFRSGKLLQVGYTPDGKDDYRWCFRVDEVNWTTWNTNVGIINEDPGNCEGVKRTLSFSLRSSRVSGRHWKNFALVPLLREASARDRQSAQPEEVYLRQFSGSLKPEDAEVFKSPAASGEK
Sequence of Transient receptor potential cation channel subfamily V member 1 (Rattus norvegicus) (O35433 whole entry): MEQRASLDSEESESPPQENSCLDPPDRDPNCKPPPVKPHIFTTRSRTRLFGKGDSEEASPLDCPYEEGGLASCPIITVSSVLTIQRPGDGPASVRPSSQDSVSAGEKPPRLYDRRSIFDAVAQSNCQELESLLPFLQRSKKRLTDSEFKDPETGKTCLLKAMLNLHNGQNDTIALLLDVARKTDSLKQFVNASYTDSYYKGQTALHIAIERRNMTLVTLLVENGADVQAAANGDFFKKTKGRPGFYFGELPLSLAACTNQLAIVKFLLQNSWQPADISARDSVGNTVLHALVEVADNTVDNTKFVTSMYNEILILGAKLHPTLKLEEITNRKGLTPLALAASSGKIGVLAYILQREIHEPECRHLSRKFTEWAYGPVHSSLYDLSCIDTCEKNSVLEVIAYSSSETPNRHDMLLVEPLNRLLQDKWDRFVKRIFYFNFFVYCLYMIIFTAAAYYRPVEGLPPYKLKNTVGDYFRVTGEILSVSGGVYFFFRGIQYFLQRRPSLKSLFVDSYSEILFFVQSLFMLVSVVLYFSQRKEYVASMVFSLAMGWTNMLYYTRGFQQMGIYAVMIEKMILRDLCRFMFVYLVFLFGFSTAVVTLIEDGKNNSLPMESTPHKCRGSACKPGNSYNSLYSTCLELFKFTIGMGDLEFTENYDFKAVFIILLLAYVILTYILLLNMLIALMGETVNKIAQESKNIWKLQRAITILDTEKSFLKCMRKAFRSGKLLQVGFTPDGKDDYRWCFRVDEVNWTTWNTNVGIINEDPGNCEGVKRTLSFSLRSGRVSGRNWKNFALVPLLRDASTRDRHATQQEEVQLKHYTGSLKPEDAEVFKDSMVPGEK

Row | Structure (SMILES) | solubility [1] [µM] | IC50 [3] [nM] | also measured
1 | O=C(Nc1ccc2sc(CO)nc2c1)c1ccc(C(F)(F)F)nc1 | 61 (≈ 21.6 µg/mL) |  | microsomal CLint [2]: 13 µL/min/mg
2 | O=C(Nc1ccc2sc(CO)nc2c1)c1ccc(OCC(F)(F)F)nc1 | 9 (≈ 3.45 µg/mL) | 41 | 
3 | O=C(Nc1ccc2sc(CO)nc2c1)c1ccc(Cl)cc1 | 3 (≈ 0.956 µg/mL) | 68.2 | microsomal CLint [2]: 14 µL/min/mg; hepatocyte CLint [4]: 66 µL/min/1e6 cells
4 | Cn1nc(C(F)(F)F)cc1C(=O)Nc1ccc2sc(CO)nc2c1 | 14 (≈ 4.99 µg/mL) | 157 | microsomal CLint [2]: 9 µL/min/mg
5 | Cc1cc(OC(C)C)ccc1C(=O)Nc1ccc2sc(CO)nc2c1 | 9 (≈ 3.21 µg/mL) |  | hepatocyte CLint [4]: 12 µL/min/1e6 cells
6 | O=C(Nc1ccc2sc(CO)nc2c1)C1CCC(C(F)(F)F)CC1 (stereo not drawn) | 77 (≈ 27.6 µg/mL) | > 10000 | 
7 | CC(=O)NCc1nc2cc(NC(=O)c3ccc(C(C)(C)C)cc3)ccc2s1 |  | 2410 | 
8 | CCN(CC)Cc1ccc(C(=O)Nc2ccc3sc(CO)nc3c2)cc1 | 5160 (≈ 1910 µg/mL) | > 10000 | 
9 | O=C(Nc1ccc2sc(CO)nc2c1)c1ccc(Br)cc1 | 5 (≈ 1.82 µg/mL) | 26.5 | hepatocyte CLint [4]: 54 µL/min/1e6 cells
10 | O=C(Nc1ccc2sc(CO)nc2c1)c1ccc(CN2CCOCC2)cc1 | 419 (≈ 161 µg/mL) | > 10000 | microsomal CLint [2]: 13 µL/min/mg
11 | CC(O)c1nc2cc(NC(=O)c3ccc(C(C)(C)C)cc3)ccc2s1 (racemic) |  | 223 | 
12 | CCOCc1ccc(C(=O)Nc2ccc3sc(CO)nc3c2)cc1 | 37 (≈ 12.7 µg/mL) | 489 | microsomal CLint [2]: 24 µL/min/mg
13 | CC(C)(C)OCc1ccc(C(=O)Nc2ccc3sc(CO)nc3c2)cc1 | 11 (≈ 4.08 µg/mL) | 52.2 | 
14 | Cc1cc(Cl)ccc1C(=O)Nc1ccc2sc(CO)nc2c1 | 7 (≈ 2.33 µg/mL) | 85.9 | hepatocyte CLint [4]: 17 µL/min/1e6 cells
15 | Cc1ccc(CCNC(=O)c2ccc3sc(CO)nc3c2)cc1 |  | 1610 | 
16 | C#Cc1ccc(C(=O)Nc2ccc3sc(CO)nc3c2)cc1 | 25 (≈ 7.71 µg/mL) | 175 | 

Row | Structure (SMILES) | solubility [1] [µM] | IC50 [3] [nM] | also measured
17 | CC(C)(C)Oc1cccc(C(=O)Nc2ccc3sc(CO)nc3c2)c1 | 181 (≈ 64.5 µg/mL) | 1070 | 
18 | CC(C)(C)c1ccc(NC(=O)c2ccc3sc(CO)nc3c2)cc1 |  | > 10000 | 
19 | O=S(=O)(Nc1ccc2sc(CO)nc2c1)c1ccc(Br)cc1 |  | > 10000 | 
20 | Cc1cc(Br)ccc1C(=O)Nc1ccc2sc(CO)nc2c1 | 10 (≈ 3.77 µg/mL) | 52.3 | half-life [5]: 2.4 h; hepatocyte CLint [4]: 24 µL/min/1e6 cells; Activity [6]: Active; bioavailability [7]: 53%; Activity (Rattus norvegicus [8]): 72%; Activity (Rattus norvegicus [9]): 35%; Activity (Rattus norvegicus [10]): Non-toxic
21 | CC(C)(C)c1ccc(C(=O)Nc2ccc3sc(CN)nc3c2)cc1 |  | 987 | 
22 | O=S(=O)(Nc1ccc(C(F)(F)F)cc1)c1ccc2sc(CO)nc2c1 |  | 5570 | 
23 | CC(C)(C)Oc1ccc(C(=O)Nc2ccc3sc(CO)nc3c2)cc1 | 64 (≈ 22.8 µg/mL) | 9.8 | microsomal CLint [2]: 19 µL/min/mg
24 | O=C(Nc1ccc2sc(CO)nc2c1)c1ccc(C(F)(F)F)cc1 |  | 11.9 | 
25 | Cc1ccc(-c2cc(C(F)(F)F)nn2-c2ccc(S(N)(=O)=O)cc2)cc1 [CELECOXIB] |  |  | Activity (Rattus norvegicus [9]): 35%
26 | CC(C)(C)c1ccc(C(=O)Nc2ccc3sc(CO)nc3c2)cc1 | 6 (≈ 2.04 µg/mL) | 3.7 | microsomal CLint [2]: 57 µL/min/mg
27 | CC(C)Oc1ccc(C(=O)Nc2ccc3sc(CO)nc3c2)cc1 | 38 (≈ 13 µg/mL) | 33.4 | microsomal CLint [2]: 12 µL/min/mg; hepatocyte CLint [4]: 57 µL/min/1e6 cells
28 | CC(C)(C)c1ccc(C(=O)Nc2ccc3sc(CNS(C)(=O)=O)nc3c2)cc1 |  | 708 | 
29 | Cc1nc2cc(NC(=O)c3ccc(C(C)(C)C)cc3)ccc2s1 | 2.2 (≈ 0.714 µg/mL) | 27 | 
30 | O=C(Nc1ccc2sc(CO)nc2c1)c1ccc(N2CCCCC2)nc1 | 4 (≈ 1.47 µg/mL) |  | 
31 | CC(C)(C)c1ccc(CNc2ccc3sc(CO)nc3c2)cc1 |  | 833 | 
